TRPC4 agonist: activators of mouse TRPC4 channel | HEK293 TRPC4beta/mu-opioid, Fluo4 calcium fluorescence; active compounds read high | 0.49% of 310,000 active | B-score at 10 µM | AID 2237 | Q9QUQ5;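 active means B-score above 5 SD of library B-scores, and initial fluorescence ratio not above library mean plus 5 SD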;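 further: positive B-score marks a calcium rise read as TRPC4 activation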
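Assay system: HEK293 cells stably co-expressing mouse TRPC4beta and mu-opioid receptor / Timing: Fluo4 dye loading 45 min at room temperature, 110 s recording / Signal: Fluo4 calcium-sensitive dye fluorescence, kinetic, 1 Hz baseline / Read-out: integrated baseline-normalised fluorescence ratio, converted to per-well B score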
TRPC6 inh: inhibitors of mouse TRPC6 channel. Q61143. HEK293-TRPC6, membrane potential dye, ACh-evoked depolarization; active compounds read low. B-score at 10 µM. 1.1% of 310,000 active. AID 2553;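 active means B-score under library mean minus 3 SD, initial fluorescence not abnormally high, positive integrated signal ratio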;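 further: B-score derived from integrated fluorescence ratio over the kinetic read; more negative B-score means stronger inhibition of depolarization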
Target sequence (Q61143 whole entry, looked up): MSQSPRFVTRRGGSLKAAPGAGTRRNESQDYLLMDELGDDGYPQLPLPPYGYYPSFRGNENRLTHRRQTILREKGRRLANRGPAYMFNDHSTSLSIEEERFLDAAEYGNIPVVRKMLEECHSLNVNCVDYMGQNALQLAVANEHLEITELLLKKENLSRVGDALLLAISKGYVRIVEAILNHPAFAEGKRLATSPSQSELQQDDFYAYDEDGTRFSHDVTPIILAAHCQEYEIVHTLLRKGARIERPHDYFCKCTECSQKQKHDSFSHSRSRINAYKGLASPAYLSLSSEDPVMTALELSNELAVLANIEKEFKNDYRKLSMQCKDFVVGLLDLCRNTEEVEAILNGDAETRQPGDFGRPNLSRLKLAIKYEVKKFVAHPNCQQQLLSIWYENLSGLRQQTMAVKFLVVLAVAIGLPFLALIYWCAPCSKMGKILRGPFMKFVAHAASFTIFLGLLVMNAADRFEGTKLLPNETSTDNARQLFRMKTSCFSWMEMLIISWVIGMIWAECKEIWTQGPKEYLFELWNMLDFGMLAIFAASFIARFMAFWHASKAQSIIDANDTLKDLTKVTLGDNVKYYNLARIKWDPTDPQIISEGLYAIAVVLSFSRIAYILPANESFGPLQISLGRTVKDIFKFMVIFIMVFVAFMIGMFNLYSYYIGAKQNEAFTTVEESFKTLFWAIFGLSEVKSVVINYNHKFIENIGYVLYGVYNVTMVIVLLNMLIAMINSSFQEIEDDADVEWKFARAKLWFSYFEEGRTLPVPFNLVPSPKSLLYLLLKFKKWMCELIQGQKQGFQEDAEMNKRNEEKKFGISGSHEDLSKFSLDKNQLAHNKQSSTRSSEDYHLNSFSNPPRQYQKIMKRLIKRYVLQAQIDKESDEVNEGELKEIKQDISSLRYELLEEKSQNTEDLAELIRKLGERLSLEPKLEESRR
TRPC4 block: TRPC4 (mouse) channel inhibition. Q9QUQ5. HEK293 TRPC4beta/mu-opioid, DAMGO-evoked Fluo4 calcium flux; active compounds read low. B-score at 10 µM. 0.39% of 300,000 active;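 active means B-score over 3 SD under the library average, no early fluorescence shift, positive overall ratio signal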
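Material: HEK293 cells with stable TRPC4beta plus mu-opioid receptor expression / Probe or stimulus: DAMGO in two steps, submaximal then maximal / Compound: single concentration per test compound / Technique: kinetic Fluo4 fluorescence imaging of calcium influx / Read-out: per-well B score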
TRPC6 act: activates the mouse TRPC6 cation channel; Q61143; HEK293-TRPC6 membrane potential dye fluorescence; active compounds read high; B-score at 10 µM; 0.13% of 310,000 active; AID 2550;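 active means B-score of the integrated fluorescence ratio above library mean plus 3 SD, and starting fluorescence ratio within library mean plus 5 SD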;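 further: higher score means more depolarization so channel activation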
TRPC4 PAM: allosteric potentiators of mouse TRPC4 channel | Q9QUQ5 | HEK293 TRPC4beta/mu-opioid, DAMGO EC20, Fluo-4 Ca2+ flux; active compounds read high | B-score at 10 µM | 0.42% of 310,000 active | AID 2227;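 active means B-score of calcium response area above 5 SD of library B-scores, with initial fluorescence ratio within 5 SD of library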;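 further: B-score of integrated fluorescence ratio over time as area under calcium response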
TRPC4 spec 2: second selectivity test of TRPC6 inhibitors: effect on mouse TRPC4 | shares compounds with TRPC6 inh | 42% of 920 active | inhibition, % at 10 µM | HEK293 TRPC4/MOR, membrane potential dye fluorescence; channel activated by saturating DAMGO dose;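 active means compounds whose fluorescence signal differed from control wells by over 3 SD, either direction, in both duplicate plates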
TRPC4 spec: selectivity of TRPC6 inhibitors: effect on mouse TRPC4; shares compounds with TRPC6 inh; HEK293 TRPC4/mu-opioid, membrane potential fluorescence; activity change, negative = inhibition, % at 10 µM; 61% of 920 active; AID 2777;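 active means rise or fall in signal beyond 3 SD of buffer-only wells in both replicate plates, either sign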;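 further: integrated kinetic ratio of fluorescence range over baseline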
HEK293 MPD ctr 2-1: parental HEK293 nonspecific activity of TRPC6 inhibitors, second screen; shares compounds with TRPC6 inh; parental HEK293 membrane potential dye fluorescence; maximal acetylcholine challenge after compound addition; signal change vs control, % at 10 µM; 31% of 920 active; AID 2779;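 active means membrane potential signal moving either way by over 3 SD of the maximum-effect control, in both duplicate plates, meaning non-specific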
HEK293 MPD ctr-1: parental HEK293 nonspecific activity of TRPC6 inhibitors | parental HEK293 membrane potential dye fluorescence | shares compounds with TRPC6 inh | 60% of 920 active | membrane potential signal change, % at 10 µM;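 active means membrane potential signal shifting up or down by more than 3 SD of buffer-only wells, on both duplicate plates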
HEK293 MPD ctr-2: checks TRPC6 modulator effects in parental HEK293 cells | membrane potential signal change, % at 10 µM | 51% of 2,400 active | membrane potential dye fluorescence | shares compounds with TRPC6 inh | AID 488924;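 active means membrane potential signal moves up or down beyond 5 SD from buffer-only wells, on both duplicate plates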
HEK293 MPD ctr 2-2: second check of TRPC6 modulator effects in parental HEK293 cells | shares compounds with TRPC6 inh | membrane potential dye fluorescence; after compound, maximal acetylcholine stimulation | inhibition, % at 10 µM | 14% of 2,400 active | AID 488926;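 active means membrane potential signal drops by more than 5 SD from the mean control signal, in both duplicate plates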;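 further: plate controls were acetylcholine ECmax control wells for no effect and buffer only wells for full effect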
TRPC4 ctr mod: mouse TRPC4 off-target activity of TRPC6 modulators; 69% of 2,400 active; HEK293 TRPC4/mu-opioid, membrane potential fluorescence; percent change from control (negative = decrease, positive = increase), % at 10 µM; shares compounds with TRPC6 inh;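 active means membrane potential signal moved up or down beyond 5 SD of buffer control wells, in both duplicate plates, actives on both sides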;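 further: plate controls were assay buffer wells for no effect and DAMGO maximal-effect wells for full effect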
TRPC4/MOR inh 2: second check of whether TRPC6 modulators also affect mouse TRPC4 | inhibition, % at 10 µM | shares compounds with TRPC6 inh | HEK293 TRPC4/mu-opioid, membrane potential dye fluorescence; stimulated with maximal-effect DAMGO | AID 488928 | 55% of 2,400 active;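 active means drop in membrane potential signal beyond 5 SD of the control wells in both duplicate plates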;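 further: TRPC4 counter screen for TRPC6 hits run under conditions tuned for TRPC6 not TRPC4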
TRPC6 block conf: mouse TRPC6 inhibitor confirmation; inhibition, % at 10 µM; 43% of 3,300 active; HEK293-TRPC6, membrane potential dye, ACh-evoked depolarization; shares compounds with TRPC6 inh;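 active means fluorescence ratio falls more than 5 SD below the full-stimulation control mean, in both duplicate runs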;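 further: integrated fluorescence ratio of peak minus minimum over baseline after agonist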
TRPC6 act confirm: confirmation of mouse TRPC6 activators. HEK293-TRPC6 membrane potential dye fluorescence, FDSS. shares compounds with TRPC6 inh. activation, % at 10 µM. 11% of 2,800 active;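 active means ratio signal rise beyond 5 SD above unstimulated control wells' mean, seen in both duplicate runs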;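 further: plate controls were buffer EC0 wells for no effect and acetylcholine ECmax response for full effect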
* = called active by the depositor; i = inactive; nt = no result shown. A selection: hits, their analogues and other compounds. The true share with any hit is near 2.3%.

SMILES	TRPC4 agonist	TRPC6 inh	TRPC4 block	TRPC6 act	TRPC4 PAM	HEK293 MPD ctr-2	HEK293 MPD ctr 2-2	TRPC4 ctr mod	TRPC4/MOR inh 2	TRPC6 block conf	TRPC6 act confirm	others
C[C@@H]1CN(C(=O)c2nc3ccc(Cl)cn3c2CNCC[C@@H]2C[C@@H]3C=C[C@H]2C3)C[C@H](C)O1	i	i	i	i	i	nt	nt	nt	nt	nt	nt
Cc1ccc(N=CC2=C(O)CC(C)(C)CC2=O)nc1	i	i	i	i	i	nt	nt	nt	nt	nt	nt
COC(=O)[C@@]12CCCCN1[C@H](c1ccc(SC3CCCCC3)cc1)[C@@H]1C(=O)N(C)C(=O)[C@@H]12	i	i	i	i	i	nt	nt	nt	nt	nt	nt
Cc1cccc2c(N)c3c(nc12)N(C)CC3	i	-5.5*	i	i	i	-154%*	91%*	-36%*	81%*	78%*	i
O=C(/C=C/NNC(=O)c1ccccc1)c1ccccc1	i	-6.2*	i	i	i	i	i	i	i	i	i
O=C(Cc1ccccc1F)NC1CCCc2ccccc21 (stereo not drawn)	i	i	i	i	i	nt	nt	nt	nt	nt	nt
NCC(O)COCCC12CC3CC(CC(C3)C1)C2 (stereo not drawn)	i	i	i	i	i	nt	nt	nt	nt	nt	nt
CN(Cc1ccccc1)C(=O)CCC1CCN(C(=O)CCC(F)(F)F)CC1	i	i	i	i	i	nt	nt	nt	nt	nt	nt
COc1cc(/C=C(\C#N)C(=O)NCCc2ccccc2)cc(OC)c1O	i	i	nt	14*	i	394%*	i	72%*	i	i	68%*
Clc1ccccc1Cc1noc(CN2CCCCC2CCc2ccccn2)n1 (stereo not drawn)	i	i	i	i	i	nt	nt	nt	nt	nt	nt
CCSc1nc(C)cc(Oc2ccc(=O)n(C)n2)n1	i	-8.6*	i	i	i	nt	nt	nt	nt	i	i	TRPC4 spec 2=i;TRPC4 spec=i;HEK293 MPD ctr 2-1=i;HEK293 MPD ctr-1=i
c1ccc(-c2nc(NCCCN3CCOCC3)c3ccccc3n2)cc1	i	-11*	i	i	i	-168%*	i	-36%*	68%*	58%*	i
CCOCCOc1nc(C)cc(C)c1S(=O)(=O)c1ccccc1C	i	i	i	i	i	nt	nt	nt	nt	nt	nt
COc1cccc(N/C(SCc2ccccc2F)=C(/C#N)C(=O)NCc2cccs2)c1	i	i	i	i	i	nt	nt	nt	nt	nt	nt
C/C(=N\NC(=S)NCCc1ccccc1)c1ccc(C)cc1	i	-5.3*	i	i	i	187%*	i	-15%*	i	i	i

Screens: PubChem BioAssay, Johns Hopkins Ion Channel Center
